Laboratory results taken from ChEMBL document CHEMBL1138230, “Synthesis and SAR comparison of regioisomeric aryl naphthyridines as potent mGlu5 receptor antagonists” (Bioorg Med Chem Lett, 2007).

test system: Rattus norvegicus; experiment: Inhibition of change in hind paw weight distribution in monosodium iodoacetate-induced osteoarthritis rat model at 10 mg/kg, ip after 6 hrs; assay type: organism-based; set-up: dose 10 mg/kg, route intraperitoneal; conditions: in vivo; call rule not given here

Activity | SMILES
Active | COc1cc(OC)cc(-c2ccc3ccc(C)nc3n2)c1

test system: Rattus norvegicus; experiment: Inhibition of change in hind paw weight distribution in monosodium iodoacetate-induced osteoarthritis rat model at 10 mg/kg, ip after 4 hrs; assay type: organism-based; set-up: dose 10 mg/kg, route intraperitoneal; conditions: in vivo

Activity | SMILES
Active | COc1cc(OC)cc(-c2ccc3ccc(C)nc3n2)c1

molecular target: Metabotropic glutamate receptor 5 (Rattus norvegicus, UniProt P31424); experiment: Antagonist activity at rat mGlu5 receptor expressed in CHO cells assessed as inhibition of quisqualate-stimulated calcium mobilization; assay type: functional, cell-based; conditions: not given
Sequence (P31424 whole entry): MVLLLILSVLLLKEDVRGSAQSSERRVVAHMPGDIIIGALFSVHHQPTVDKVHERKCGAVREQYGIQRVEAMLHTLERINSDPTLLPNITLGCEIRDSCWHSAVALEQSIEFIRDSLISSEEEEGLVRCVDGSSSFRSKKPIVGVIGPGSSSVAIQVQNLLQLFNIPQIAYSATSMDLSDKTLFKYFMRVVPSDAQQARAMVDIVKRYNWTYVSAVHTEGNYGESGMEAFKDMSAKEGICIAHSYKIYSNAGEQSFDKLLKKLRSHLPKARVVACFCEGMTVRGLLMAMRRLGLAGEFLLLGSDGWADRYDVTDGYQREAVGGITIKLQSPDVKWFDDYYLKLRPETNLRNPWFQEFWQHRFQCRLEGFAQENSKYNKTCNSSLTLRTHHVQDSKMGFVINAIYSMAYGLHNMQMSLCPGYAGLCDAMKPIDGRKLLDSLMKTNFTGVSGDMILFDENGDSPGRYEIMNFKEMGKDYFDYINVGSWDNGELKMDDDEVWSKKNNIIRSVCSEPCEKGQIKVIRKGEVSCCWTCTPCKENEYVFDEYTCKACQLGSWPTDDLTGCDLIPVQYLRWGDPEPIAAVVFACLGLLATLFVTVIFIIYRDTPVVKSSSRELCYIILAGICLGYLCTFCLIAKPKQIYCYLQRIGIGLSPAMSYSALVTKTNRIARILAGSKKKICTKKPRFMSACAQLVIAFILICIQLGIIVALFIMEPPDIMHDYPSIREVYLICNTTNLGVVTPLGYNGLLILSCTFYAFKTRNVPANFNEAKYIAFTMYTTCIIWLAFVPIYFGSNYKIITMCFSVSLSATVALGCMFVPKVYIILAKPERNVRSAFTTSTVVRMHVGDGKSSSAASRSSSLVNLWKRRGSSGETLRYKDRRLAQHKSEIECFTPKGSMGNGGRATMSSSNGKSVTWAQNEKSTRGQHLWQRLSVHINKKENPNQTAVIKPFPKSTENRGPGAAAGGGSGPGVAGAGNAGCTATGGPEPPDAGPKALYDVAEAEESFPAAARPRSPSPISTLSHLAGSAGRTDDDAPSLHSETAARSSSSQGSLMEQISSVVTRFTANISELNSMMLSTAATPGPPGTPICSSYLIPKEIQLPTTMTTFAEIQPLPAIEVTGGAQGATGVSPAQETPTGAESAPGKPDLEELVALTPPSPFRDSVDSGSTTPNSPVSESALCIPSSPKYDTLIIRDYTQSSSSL
How it was run: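 CHO cells stably expressing rat mGlu5; inhibition of quisqualate-stimulated calcium mobilization read by FLIPR. Values are geometric means of two or more experiments.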

SMILES | IC50
c1ccc(-c2ccc3cccnc3n2)cc1 | 1840 nM
c1ccc(-c2cc3ncccc3cn2)cc1 | > 30000 nM
Cc1cccc(-c2ccc3ccc(C)nc3n2)c1 | 277 nM
Cc1cc(C)cc(-c2cnc3cccnc3c2)c1 | > 30000 nM
Cc1ccc2ccc(-c3cccc(C#N)c3)nc2n1 | 480 nM
COc1cc(OC)cc(-c2cc3ncccc3cn2)c1 | 6070 nM
Cc1cccc(-c2cnc3cccnc3c2)c1 | 15700 nM
Cc1ccc(-c2cnc3cccnc3c2)cc1C | 12000 nM
Cc1ccc2cnc(-c3ccccc3)cc2n1 | > 30000 nM
Cc1cccc(-c2cc3nc(C)ccc3cn2)c1 | 676 nM
COc1cccc(-c2cc3nc(C)ccc3cn2)c1 | 7900 nM
COc1cc(OC)cc(-c2cc3nc(C)ccc3cn2)c1 | 345 nM
Cc1cccc(-c2cc3ncccc3cn2)c1 | 1270 nM
Cc1cc(F)cc(-c2cc3ncccc3cn2)c1 | 6570 nM
N#Cc1cc(F)cc(-c2cc3ncccc3cn2)c1 | 1590 nM
COCOc1cc(C#N)cc(-c2cc3ncccc3cn2)c1 | 468 nM
Cc1cc(F)cc(-c2cc3nc(C)ccc3cn2)c1 | 2930 nM
N#Cc1cccc(-c2cnc3cccnc3c2)c1 | 18600 nM
Cc1ccc2ccc(-c3ccccc3)nc2n1 | 664 nM

Stronger by IC50, values ahead:

IC50 | SMILES
115 nM | N#Cc1cccc(-c2ccc3cccnc3n2)c1
45 nM | Cc1ccc(-c2ccc3cccnc3n2)cc1C
181 nM | Cc1ccc2ccc(-c3cc(F)cc(F)c3)nc2n1
47.9 nM | Cc1ccc2ccc(-c3cccc(Br)c3)nc2n1
6.19 nM | COc1cc(C#N)cc(-c2cc3nc(C)ccc3cn2)c1
67 nM | COc1cc(OC)cc(-c2ccc3cccnc3n2)c1
68 nM | COc1cc(C#N)cc(-c2cc3ncccc3cn2)c1
225 nM | Cc1cccc(-c2ccc3cccnc3n2)c1
177 nM | Cc1ccc2ccc(-c3cccc(Cl)c3)nc2n1
55 nM | COc1cc(C#N)cc(-c2cnc3cccnc3c2)c1
51.7 nM | COc1cc(OC)cc(-c2ccc3ccc(C)nc3n2)c1

test system: Rattus norvegicus; experiment: Inhibition of change in hind paw weight distribution in monosodium iodoacetate-induced osteoarthritis rat model at 10 mg/kg, ip after 2 hrs; assay type: organism-based; set-up: dose 10 mg/kg, route intraperitoneal; conditions: in vivo

Activity | SMILES
Active | COc1cc(OC)cc(-c2ccc3ccc(C)nc3n2)c1
